According to ChEMBL document CHEMBL5260822, “Structure-based design and synthesis of 2,4-diaminopyrimidines as EGFR L858R/T790M selective inhibitors for NSCLC” (Eur J Med Chem, 2017):
pIC50: −log10 of the molar value. The source made the active and inactive calls. The calls are words filed in the database; no cut-off is given here.

Assays:
[1] = AUC (0 to infinity) in Sprague-Dawley rat at 10 mg/kg, po and measured after 24 hrs by LC-MS/MS analysis; assay type: ADME, organism-based; design: dose 10 mg/kg, time 24 hrs, route po; conditions: in vivo
Procedure, shortened: (§1)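 Male Sprague–Dawley rats (190–220 g) dosed by oral gavage at 10 mg/kg in 5% DMSO / 95% HP-β-CD aqueous solution (20%); iv reference arm at 1 mg/kg. Blood sampled at 0.25, 0.5, 1, 2, 4, 6, 8 and 24 h, centrifuged (8000 × g, 6 min), and plasma quantified by LC–MS/MS.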

[2] = target: Insulin-like growth factor 1 receptor (Homo sapiens) (UniProt P08069); experiment: Inhibition of IGF1R (unknown origin) at 1000 nM by DiscoverX KINOMEscan assay relative to control; values are per cent of control
[3] = Cmax in Sprague-Dawley rat at 1 mg/kg, iv and measured after 24 hrs by LC-MS/MS analysis; assay type: ADME, organism-based; design: dose 1 mg/kg, time 24 hrs, route iv; conditions: in vivo
NCI-H1975 [4] = experiment: Inhibition of Akt signalling in EGF-stimulated human NCI-H1975 cells harboring EGFR L858R/T790M double mutant assessed as […] at 0.1 to 100 nM and measured after 2 hrs by Western blot analysis; assay type: cell-based; conditions: dose 0.1-100 nM
[5] = Toxicity in BALB/c nude mouse xenografted with human NCI-H1975 cells harboring EGFR L858R/T790M mutant assessed as morphological changes in heart at 15 to 30 mg/kg, po for 18 days by hematoxylin and eosin staining based microscopic analysis; assay type: organism-based; conditions: in vivo, 432 h, dose 15-30 mg/kg, time 18 day
Procedure, shortened: (§2)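 H1975 subcutaneous xenografts were grown in female BALB/cA nu/nu mice (n = 6 per group), dosed at 15 or 30 mg/kg/day for 18 days or with vehicle. At the end the mice were sacrificed. Heart, kidney and liver were harvested, processed and stained with hematoxylin and eosin for routine histological examination.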

[6] = Volume of distribution at steady state in Sprague-Dawley rat at 1 mg/kg, iv and measured after 24 hrs by LC-MS/MS analysis; assay type: ADME, organism-based; conditions: in vivo, read-out: Vdss
[7] = target: Epidermal growth factor receptor (Homo sapiens, UniProt P00533, L858R/T790M); experiment: Inhibition of EGFR L858R/T790M mutant (unknown origin) expressed in baculovirus expression system by ELISA
[8] = Clearance in Sprague-Dawley rat at 1 mg/kg, iv and measured after 24 hrs by LC-MS/MS analysis; assay type: ADME, organism-based; conditions: in vivo
[9] = target: Receptor tyrosine-protein kinase erbB-4 (Homo sapiens) (UniProt Q15303); experiment: Inhibition of ERBB4 (unknown origin) at 1000 nM by DiscoverX KINOMEscan assay relative to control; values are per cent of control
[10] = Cmax in Sprague-Dawley rat at 10 mg/kg, po and measured after 24 hrs by LC-MS/MS analysis; assay type: ADME, organism-based; design: dose 10 mg/kg, time 24 hrs, route po; conditions: in vivo; procedure, shortened: as §1
[11] = test system: Epidermal growth factor receptor (Homo sapiens), P00533 [L858R,T790M]; experiment: In vivo inhibition of EGFR in BALB/c nude mouse xenografted with human NCI-H1975 cells harboring EGFR L858R/T790M mutant assessed as decrease in phosphorylated-EGFR level at 15 to 30 mg/kg, po for 18 days by western blot analysis; assay type: functional, organism-based; conditions: dose 15-30 mg/kg, time 18.0 day
[12] = Toxicity in BALB/c nude mouse xenografted with human NCI-H1975 cells harboring EGFR L858R/T790M mutant assessed as body weight loss at 15 to 30 mg/kg, po for 18 days; assay type: organism-based; conditions: in vivo, 432 h, dose 15-30 mg/kg, time 18 day
Procedure, shortened: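 Female BALB/cA nu/nu mice were given 1 × 10^6 H1975 cells in 0.1 mL PBS subcutaneously in the right flank. At an average tumour volume of 100 mm3 (about 18 days post-implantation) they were randomised, n = 6 per group. Groups received 15 or 30 mg/kg/day for 18 consecutive days or vehicle. Mice were kept at constant room temperature, 12/12-h light/dark, with standard diet and water ad lib.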

[13] = target: Epidermal growth factor receptor (Homo sapiens, UniProt P00533); experiment: Inhibition of EGFR phosphorylation in EGF-stimulated human A-431 cells harboring wild type EGFR at 100 nM and measured after 2 hrs by Western blot analysis; assay type: cell-based
Procedure, shortened: (§3)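 Cells treated with compound for 2 h, then stimulated with EGF for 15 min and lysed. Lysates cleared at 12,000 × g (10 min, 4 °C), protein measured by Bradford assay, and equal amounts run on 8% SDS-PAGE and blotted to nitrocellulose. Probed for p-EGFR (Y1068), EGFR, p-ERK (T202/Y204), ERK, with tubulin or GAPDH as loading controls.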

[14] = target: Tyrosine-protein kinase JAK2 (Homo sapiens) (UniProt O60674); experiment: Inhibition of JAK2 (unknown origin) at 1000 nM by DiscoverX KINOMEscan assay relative to control; values are per cent of control
[15] = test system: Epidermal growth factor receptor (Homo sapiens), P00533 [L858R,T790M]; experiment: Inhibition of EGFR phosphorylation in EGF-stimulated human NCI-H1975 cells harboring EGFR L858R/T790M double mutant at 0.1 to 100 nM and measured after 2 hrs by Western blot analysis; assay type: cell-based; conditions: dose 0.1-100 nM; procedure, shortened: as §3
NCI-H1975 [16] = experiment: Antitumor activity against human NCI-H1975 cells harboring EGFR L858R/T790M mutant xenografted in BALB/c nude mouse assessed as tumor growth inhibition at 30 mg/kg, po for 18 days; assay type: functional; conditions: NCI-H1975, 432 h, time 18 day, read-out: TGI
Procedure, shortened: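 H1975 cells (1 × 10^6 in 0.1 mL PBS) injected subcutaneously into the right flank of female nude mice. At mean tumor volume of about 100 mm3 (roughly 18 days), mice randomized, n = 6 per group, and dosed once daily for 18 days against a vehicle group. Tumor volume (0.5 × L × W²) measured every 2–3 days; tumors weighed at sacrifice. Data given as mean ± SEM.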

[17] = target: Insulin receptor (Homo sapiens) (UniProt P06213); experiment: Inhibition of INSR (unknown origin) at 1000 nM by DiscoverX KINOMEscan assay relative to control; values are per cent of control
NCI-H1975 [18] = experiment: Inhibition of Erk signalling in EGF-stimulated human NCI-H1975 cells harboring EGFR L858R/T790M double mutant assessed as decrease in p-ERK level at 0.1 to 100 nM and measured after 2 hrs by Western blot analysis; assay type: cell-based; conditions: dose 0.1-100 nM; procedure, shortened: as §3
[19] = AUC (0 to infinity) in Sprague-Dawley rat at 1 mg/kg, iv and measured after 24 hrs by LC-MS/MS analysis; assay type: ADME, organism-based; design: time 24 hrs, dose 1 mg/kg, route iv; conditions: in vivo
NCI-H1975 [20] = experiment: Antiproliferative activity against human NCI-H1975 cells harboring EGFR L858R/T790M double mutant assessed as inhibition of cell proliferation incubated for 72 hrs by sulforhodamine B colorimetric assay; assay type: functional, cell-based; conditions: NCI-H1975, 72 h
[21] = Half life in Sprague-Dawley rat at 1 mg/kg, iv and measured after 24 hrs by LC-MS/MS analysis; assay type: ADME, organism-based; conditions: in vivo
[22] = Toxicity in BALB/c nude mouse xenografted with human NCI-H1975 cells harboring EGFR L858R/T790M mutant assessed as morphological changes in kidney at 15 to 30 mg/kg, po for 18 days by hematoxylin and eosin staining based microscopic analysis; assay type: organism-based; conditions: in vivo, 432 h, dose 15-30 mg/kg, time 18 day; procedure, shortened: as §2

Chain of Epidermal growth factor receptor (Homo sapiens), P00533 [L858R,T790M] (P00533 whole entry T790M/L858R, looked up): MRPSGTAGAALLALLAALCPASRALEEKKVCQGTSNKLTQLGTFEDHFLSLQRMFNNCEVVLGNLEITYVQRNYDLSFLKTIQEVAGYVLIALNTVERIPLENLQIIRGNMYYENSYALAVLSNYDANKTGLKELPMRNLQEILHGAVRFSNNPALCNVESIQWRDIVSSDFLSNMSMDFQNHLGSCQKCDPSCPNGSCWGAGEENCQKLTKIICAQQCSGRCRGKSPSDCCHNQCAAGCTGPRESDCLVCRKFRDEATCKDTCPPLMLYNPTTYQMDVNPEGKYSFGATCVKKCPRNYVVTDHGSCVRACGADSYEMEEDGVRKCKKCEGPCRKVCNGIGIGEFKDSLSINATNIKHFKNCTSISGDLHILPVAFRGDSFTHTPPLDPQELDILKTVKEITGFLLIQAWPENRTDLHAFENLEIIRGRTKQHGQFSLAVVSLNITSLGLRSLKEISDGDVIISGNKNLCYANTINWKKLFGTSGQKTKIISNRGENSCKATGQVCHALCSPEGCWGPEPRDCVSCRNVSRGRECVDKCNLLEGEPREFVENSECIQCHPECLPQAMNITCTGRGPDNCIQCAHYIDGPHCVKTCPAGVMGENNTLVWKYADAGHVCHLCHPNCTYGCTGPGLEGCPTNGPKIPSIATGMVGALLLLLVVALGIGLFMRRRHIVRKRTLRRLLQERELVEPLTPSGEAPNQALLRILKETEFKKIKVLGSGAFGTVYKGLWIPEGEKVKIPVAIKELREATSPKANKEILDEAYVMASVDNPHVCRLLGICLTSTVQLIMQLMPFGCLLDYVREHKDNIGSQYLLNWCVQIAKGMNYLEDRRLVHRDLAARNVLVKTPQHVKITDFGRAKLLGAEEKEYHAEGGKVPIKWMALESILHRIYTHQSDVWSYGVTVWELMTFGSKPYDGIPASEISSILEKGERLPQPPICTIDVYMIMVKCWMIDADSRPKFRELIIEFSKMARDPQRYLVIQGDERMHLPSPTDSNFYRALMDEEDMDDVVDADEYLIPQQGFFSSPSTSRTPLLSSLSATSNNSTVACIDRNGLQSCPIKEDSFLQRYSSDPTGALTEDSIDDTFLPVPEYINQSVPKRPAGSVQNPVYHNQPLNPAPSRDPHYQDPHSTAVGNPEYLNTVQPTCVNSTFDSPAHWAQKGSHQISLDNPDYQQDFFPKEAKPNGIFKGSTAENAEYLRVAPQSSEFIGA
Chain of Tyrosine-protein kinase JAK2 (Homo sapiens) (O60674 whole entry): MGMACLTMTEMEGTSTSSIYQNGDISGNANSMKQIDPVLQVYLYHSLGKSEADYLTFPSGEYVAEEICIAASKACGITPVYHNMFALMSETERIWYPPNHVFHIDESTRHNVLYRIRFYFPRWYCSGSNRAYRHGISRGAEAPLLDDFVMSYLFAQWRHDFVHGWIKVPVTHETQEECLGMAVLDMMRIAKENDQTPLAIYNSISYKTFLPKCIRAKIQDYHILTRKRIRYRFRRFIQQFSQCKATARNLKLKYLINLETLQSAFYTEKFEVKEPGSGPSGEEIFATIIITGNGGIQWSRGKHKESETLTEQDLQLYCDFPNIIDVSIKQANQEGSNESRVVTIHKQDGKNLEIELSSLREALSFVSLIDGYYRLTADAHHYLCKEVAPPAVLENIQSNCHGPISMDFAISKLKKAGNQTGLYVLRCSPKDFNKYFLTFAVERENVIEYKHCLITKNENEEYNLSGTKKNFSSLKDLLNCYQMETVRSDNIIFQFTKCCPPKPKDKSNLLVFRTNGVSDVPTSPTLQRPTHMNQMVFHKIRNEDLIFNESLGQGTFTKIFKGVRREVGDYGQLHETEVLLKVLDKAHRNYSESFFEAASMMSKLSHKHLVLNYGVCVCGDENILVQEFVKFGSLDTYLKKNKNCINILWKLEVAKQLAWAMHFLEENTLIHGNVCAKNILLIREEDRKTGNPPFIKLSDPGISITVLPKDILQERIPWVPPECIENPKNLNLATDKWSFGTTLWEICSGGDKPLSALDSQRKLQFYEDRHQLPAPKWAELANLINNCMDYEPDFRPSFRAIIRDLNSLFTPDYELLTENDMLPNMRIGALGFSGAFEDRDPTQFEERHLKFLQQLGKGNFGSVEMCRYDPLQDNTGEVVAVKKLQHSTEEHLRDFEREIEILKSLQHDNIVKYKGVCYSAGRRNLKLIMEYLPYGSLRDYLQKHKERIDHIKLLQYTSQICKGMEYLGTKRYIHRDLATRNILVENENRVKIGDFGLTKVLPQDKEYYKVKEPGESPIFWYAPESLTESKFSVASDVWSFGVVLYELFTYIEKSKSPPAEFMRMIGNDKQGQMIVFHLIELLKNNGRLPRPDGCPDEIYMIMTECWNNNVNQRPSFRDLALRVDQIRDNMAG
Chain of Epidermal growth factor receptor (Homo sapiens, UniProt P00533) (P00533 whole entry): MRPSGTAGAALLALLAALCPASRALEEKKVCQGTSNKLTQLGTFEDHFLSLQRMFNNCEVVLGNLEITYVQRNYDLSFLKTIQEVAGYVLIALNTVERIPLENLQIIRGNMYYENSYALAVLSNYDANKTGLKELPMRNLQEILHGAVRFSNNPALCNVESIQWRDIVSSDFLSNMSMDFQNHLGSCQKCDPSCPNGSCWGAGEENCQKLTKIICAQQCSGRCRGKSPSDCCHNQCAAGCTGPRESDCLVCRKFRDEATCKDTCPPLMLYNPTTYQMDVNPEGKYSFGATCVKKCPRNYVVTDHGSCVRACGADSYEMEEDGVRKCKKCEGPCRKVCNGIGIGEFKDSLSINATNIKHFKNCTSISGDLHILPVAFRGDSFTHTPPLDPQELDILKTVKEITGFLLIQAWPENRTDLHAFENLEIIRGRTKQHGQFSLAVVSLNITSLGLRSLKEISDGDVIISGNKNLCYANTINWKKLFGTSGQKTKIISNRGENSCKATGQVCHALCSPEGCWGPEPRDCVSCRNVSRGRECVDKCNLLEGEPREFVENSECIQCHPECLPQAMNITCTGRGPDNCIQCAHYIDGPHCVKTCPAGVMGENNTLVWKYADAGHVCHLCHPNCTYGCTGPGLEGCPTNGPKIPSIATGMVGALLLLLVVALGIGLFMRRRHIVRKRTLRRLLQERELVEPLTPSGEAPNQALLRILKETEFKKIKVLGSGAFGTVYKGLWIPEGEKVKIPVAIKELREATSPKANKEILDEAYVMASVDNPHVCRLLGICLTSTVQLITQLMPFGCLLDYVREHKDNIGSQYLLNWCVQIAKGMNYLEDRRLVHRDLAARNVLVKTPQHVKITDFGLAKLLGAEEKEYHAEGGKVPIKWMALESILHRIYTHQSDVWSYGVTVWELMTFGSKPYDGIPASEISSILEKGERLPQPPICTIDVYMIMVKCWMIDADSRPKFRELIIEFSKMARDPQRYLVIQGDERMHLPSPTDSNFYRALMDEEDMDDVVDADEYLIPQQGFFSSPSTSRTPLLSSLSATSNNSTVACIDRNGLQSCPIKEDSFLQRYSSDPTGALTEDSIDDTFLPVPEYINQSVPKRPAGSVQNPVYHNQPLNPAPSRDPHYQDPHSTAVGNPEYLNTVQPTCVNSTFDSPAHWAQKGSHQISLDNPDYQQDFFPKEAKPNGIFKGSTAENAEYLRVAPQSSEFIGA
Chain of Receptor tyrosine-protein kinase erbB-4 (Homo sapiens) (Q15303 whole entry): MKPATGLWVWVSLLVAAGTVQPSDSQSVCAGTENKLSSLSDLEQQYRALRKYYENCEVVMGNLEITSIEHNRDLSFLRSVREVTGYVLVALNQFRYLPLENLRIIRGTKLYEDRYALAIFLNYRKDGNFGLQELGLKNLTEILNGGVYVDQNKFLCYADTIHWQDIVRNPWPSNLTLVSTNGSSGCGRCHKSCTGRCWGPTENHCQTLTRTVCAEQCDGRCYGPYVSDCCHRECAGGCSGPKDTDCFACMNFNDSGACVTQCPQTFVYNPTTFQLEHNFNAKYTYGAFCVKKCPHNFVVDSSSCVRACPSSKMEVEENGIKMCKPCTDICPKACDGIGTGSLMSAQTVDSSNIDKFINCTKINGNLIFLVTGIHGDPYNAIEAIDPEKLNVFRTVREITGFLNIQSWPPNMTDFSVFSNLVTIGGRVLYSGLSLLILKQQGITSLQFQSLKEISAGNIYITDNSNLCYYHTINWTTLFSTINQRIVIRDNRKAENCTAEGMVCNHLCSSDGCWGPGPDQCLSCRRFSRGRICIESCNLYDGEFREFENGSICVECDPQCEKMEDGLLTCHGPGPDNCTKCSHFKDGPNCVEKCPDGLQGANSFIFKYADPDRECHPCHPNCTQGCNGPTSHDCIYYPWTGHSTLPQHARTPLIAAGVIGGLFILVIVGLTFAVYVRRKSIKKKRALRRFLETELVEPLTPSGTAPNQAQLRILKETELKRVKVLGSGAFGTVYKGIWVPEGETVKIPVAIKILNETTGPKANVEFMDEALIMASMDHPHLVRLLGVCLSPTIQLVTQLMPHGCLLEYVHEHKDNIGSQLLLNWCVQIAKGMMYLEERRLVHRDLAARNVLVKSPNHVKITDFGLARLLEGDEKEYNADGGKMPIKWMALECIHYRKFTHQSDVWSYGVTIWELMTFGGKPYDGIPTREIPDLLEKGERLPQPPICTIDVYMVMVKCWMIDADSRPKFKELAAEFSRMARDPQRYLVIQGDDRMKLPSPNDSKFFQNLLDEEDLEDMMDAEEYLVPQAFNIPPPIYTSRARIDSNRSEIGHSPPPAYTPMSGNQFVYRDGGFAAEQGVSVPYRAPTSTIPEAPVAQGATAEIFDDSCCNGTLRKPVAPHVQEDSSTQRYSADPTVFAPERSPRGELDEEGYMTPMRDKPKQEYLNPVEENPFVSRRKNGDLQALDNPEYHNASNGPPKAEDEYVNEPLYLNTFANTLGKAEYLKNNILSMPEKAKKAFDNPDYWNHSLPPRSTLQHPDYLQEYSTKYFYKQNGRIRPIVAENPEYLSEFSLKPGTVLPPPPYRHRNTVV

With C=CC(=O)Nc1cc(Nc2ncc(Br)c(Nc3ccc4ccn(C)c4c3)n2)c(OC)cc1N1CCN(C)CC1 the AUC [1] was 52.3 ng·h/mL, the residual activity [2] was greater than 35% and the Cmax [3] was 235 ng/mL. The inhibition (NCI-H1975 [4]) was “Dose-Dependent Effect”, the Activity [5] was “Non-Toxic” and the Vd [6] was 6.56 L/kg. The pIC50 [7] was 8.39, the clearance [8] was 32.6 mL/min/kg and the residual activity [9] was less than 10%. For the same compound, the Cmax [10] was 636 ng/mL, the inhibition [11] was “Active” and the Activity [12] was “Non-Toxic”. The inhibition [13] was “inactive”, the residual activity [14] was less than 10% and the inhibition [15] was “Dose-Dependent Effect”. The inhibition in vivo at 30 mg/kg (NCI-H1975 [16]) was 86%, the residual activity [17] was less than 10% and the inhibition (NCI-H1975 [18]) was “Dose-Dependent Effect”. For the same compound, the AUC [19] was 515 ng·h/mL, the pIC50 (NCI-H1975 [20]) was 6.74 and the half-life [21] was 3.47 h. For the same compound, the Activity [22] was “Non-Toxic”.
